In ChEMBL document CHEMBL1154855 (Eur J Med Chem, 2010):

Key:
[1] = (§1) Cytotoxicity against VSV infected human HeLa cells by trypan blue exclusion method; format: cell-based; settings: HeLa cells infected with VSV
In short: (§2)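 Uninfected confluent cultures were run in parallel with the infected cultures. Medium was replaced by 1 ml maintenance medium with serial compound concentrations; cell controls received no compound. Cultures were incubated at 37 °C. After 2 and 7 days, compound was withdrawn and viability was determined by trypan blue exclusion.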

[2] = system: Human alphaherpesvirus 1; test: Antiviral activity against Herpes simplex virus 1 KOS infected in HEL cells assessed as protection from virus-induced cytopathogenicity after 2 to 3 days by MTT assay; format: functional, organism-based; settings: Human alphaherpesvirus 1, KOS
[3] = (§3) Cytotoxicity against Herpes simplex virus 2 G infected HEL cells by trypan blue exclusion method; format: cell-based; settings: human, HEL cells infected with herpes simplex virus 2 G; in short: as §2
[4] = (§4) Cytotoxicity against Sindbis virus infected african green monkey Vero cells by trypan blue exclusion method; format: cell-based; settings: chlorocebus sabaeus, Vero cells infected with Sindbis virus; in short: as §2
[5] = (§5) Cytotoxicity against Vaccinia virus infected HEL cells by trypan blue exclusion method; format: cell-based; settings: human, HEL cells infected with vaccinia virus; in short: as §2
[6] = (§6) Cytotoxicity against Herpes simplex virus 1 KOS infected HEL cells by trypan blue exclusion method; format: cell-based; settings: human, HEL cells infected with herpes simplex virus 1 KOS; in short: as §2
[7] = system: Coxsackievirus B4; test: Antiviral activity against Human coxsackievirus B4 infected in human HeLa cells assessed as protection from virus-induced cytopathogenicity after 2 days by MTT assay; format: functional, organism-based; settings: Enterovirus B, 48 h
[8] = (§7) Cytotoxicity against Reovirus 1 infected african green monkey Vero cells by trypan blue exclusion method; format: cell-based; settings: chlorocebus sabaeus, Vero cells infected with reovirus 1; in short: as §2
[9] = system: Human alphaherpesvirus 1; test: Antiviral activity against acyclovir-sensitive Herpes simplex virus 1 KOS infected in HEL cells assessed as protection from virus-induced cytopathogenicity after 2 to 3 days by MTT assay; format: functional, organism-based; settings: Human alphaherpesvirus 1, KOS
[10] = system: Vesicular stomatitis virus; test: Antiviral activity against VSV infected in HEL cells assessed as protection from virus-induced cytopathogenicity after 1 to 2 days by MTT assay; format: functional, organism-based
[11] = (§8) Cytotoxicity against Punta Toro virus infected african green monkey Vero cells by trypan blue exclusion method; format: cell-based; settings: chlorocebus sabaeus, Vero cells infected with Punta Toro virus; in short: as §2
[12] = system: Sindbis virus; test: Antiviral activity against Sindbis virus infected in african green monkey Vero cells assessed as protection from virus-induced cytopathogenicity after 2 to 3 days by MTT assay; format: functional, organism-based
[13] = system: Influenza A virus; test: Antiviral activity against Influenza A virus H1N1 infected in MDCK cells assessed as protection from virus-induced cytopathogenicity after 6 to 7 days by MTT assay; format: functional, organism-based
[14] = system: Coxsackievirus B4; test: Antiviral activity against Human coxsackievirus B4 infected in african green monkey Vero cells assessed as protection from virus-induced cytopathogenicity after 2 days by MTT assay; format: functional, organism-based; settings: Enterovirus B, 48 h
[15] = system: Human alphaherpesvirus 2; test: Antiviral activity against Herpes simplex virus 2 G infected in HEL cells assessed as protection from virus-induced cytopathogenicity after 2 to 3 days by MTT assay; format: functional, organism-based; settings: Human alphaherpesvirus 2, strain G
[16] = (§9) Cytotoxicity against VSV infected HEL cells by trypan blue exclusion method; format: cell-based; settings: human, HEL cells infected with VSV; in short: as §2
[17] = (§10) Cytotoxicity against Human coxsackievirus B4 infected human HeLa cells by trypan blue exclusion method; format: cell-based; settings: HeLa cells infected with human coxsackievirus B4; in short: as §2
[18] = (§11) Cytotoxicity against Respiratory syncytial virus infected human HeLa cells by trypan blue exclusion method; format: cell-based; settings: HeLa cells infected with respiratory syncytial virus; in short: as §2
[19] = system: Human respirovirus 3; test: Antiviral activity against PIV 3 infected in african green monkey Vero cells assessed as protection from virus-induced cytopathogenicity after 6 to 7 days by MTT assay; format: functional, organism-based; settings: Human respirovirus 3, Vero
[20] = (§12) Cytotoxicity against Human coxsackievirus B4 infected african green monkey Vero cells by trypan blue exclusion method; format: cell-based; settings: chlorocebus sabaeus, Vero cells infected with human coxsackievirus B4; in short: as §2
[21] = system: Respiratory syncytial virus; test: Antiviral activity against Respiratory syncytial virus infected in human HeLa cells assessed as protection from virus-induced cytopathogenicity after 4 days by MTT assay; format: functional, organism-based; settings: 96 h
[22] = (§13) Cytotoxicity against PIV 3 infected african green monkey Vero cells by trypan blue exclusion method; format: cell-based; settings: chlorocebus sabaeus, Vero cells infected with PIV 3; in short: as §2
[23] = system: HeLa; test: as §1; format: cell-based; settings: hela; in short: as §2
[24] = system: Human immunodeficiency virus 2; test: Antiviral activity against HIV2 ROD infected in human MT4 cells assessed as protection from virus-induced cytopathogenicity after 5 days by MTT assay; format: functional, organism-based; settings: Human immunodeficiency virus 2, ISOLATE ROD, MT4, 120 h
In short: (§14)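 MT-4 cells at 3 × 10^4 per well were infected with HIV (IIIB or ROD) at 50% cell culture infective doses. Graded compound concentrations were added immediately after infection. Plates were incubated for 5 days at 37 °C and viable cells were counted by MTT.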

[25] = system: Mammalian orthoreovirus 1; test: Antiviral activity against Reovirus 1 infected in african green monkey Vero cells assessed as protection from virus-induced cytopathogenicity after 6 to 7 days by MTT assay; format: functional, organism-based; settings: Mammalian orthoreovirus 1, Vero
[26] = Cytotoxicity against HIV1 3B-infected human MT4 cells by MTT assay; format: cell-based; settings: MT4 cells infected with HIV-1 3B
In short: (§15)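 MT-4 cells (3 × 10^4 per well) were cultured in microdilution trays with various concentrations of compound, then incubated 5 days at 37 °C, and viable cell number was read by MTT.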

[27] = system: HEL; test: as §3; format: cell-based; settings: human, hel; in short: as §2
[28] = Cytotoxicity against Feline coronavirus infected cat CRFK cells by trypan blue exclusion method; format: cell-based, Felis catus; settings: crfk; in short: as §2
[29] = system: Vero; test: as §4; format: cell-based; settings: chlorocebus sabaeus, vero; in short: as §2
[30] = system: HEL; test: as §5; format: cell-based; settings: human, hel; in short: as §2
[31] = system: HEL; test: as §6; format: cell-based; settings: human, hel; in short: as §2
[32] = system: Punta Toro virus; test: Antiviral activity against Punta Toro virus infected in african green monkey Vero cells assessed as protection from virus-induced cytopathogenicity by MTT assay; format: functional, organism-based
[33] = system: MDCK; test: Cytotoxicity against Influenza A virus subtype H3N2 infected MDCK cells by trypan blue exclusion method; format: cell-based, Canis lupus familiaris; settings: dog
[34] = system: Vero; test: as §7; format: cell-based; settings: chlorocebus sabaeus, vero; in short: as §2
[35] = Selectivity index, ratio of CC50 for HIV2 ROD infected human MT4 cells to IC50 for […] ROD; format: functional
[36] = system: Vesicular stomatitis virus; test: Antiviral activity against VSV infected in human HeLa cells assessed as protection from virus-induced cytopathogenicity after 1 to 2 days by MTT assay; format: functional, organism-based
[37] = system: Influenza A virus; test: Antiviral activity against Influenza A virus H3N2 infected in MDCK cells assessed as protection from virus-induced cytopathogenicity after 6 to 7 days by MTT assay; format: functional, organism-based
[38] = system: MDCK; test: Cytotoxicity against Influenza B virus infected MDCK cells by trypan blue exclusion method; format: cell-based, Canis lupus familiaris; settings: dog
[39] = Cytotoxicity against Feline herpesvirus infected cat CRFK cells by trypan blue exclusion method; format: cell-based, Felis catus; settings: crfk; in short: as §2
[40] = system: HEL; test: Cytotoxicity against acyclovir-sensitive Herpes simplex virus 1 KOS infected HEL cells by trypan blue exclusion method; format: cell-based; settings: human; in short: as §2
[41] = system: Feline coronavirus; test: Antiviral activity against Feline coronavirus infected in cat CRFK cells assessed as protection from virus-induced cytopathogenicity by MTT assay; format: functional, organism-based; settings: Alphacoronavirus 1, CRFK
[42] = system: Felid alphaherpesvirus 1; test: Antiviral activity against Feline herpesvirus infected in cat CRFK cells assessed as protection from virus-induced cytopathogenicity by MTT assay; format: functional, organism-based; settings: Felid alphaherpesvirus 1, CRFK
[43] = system: Vero; test: as §8; format: cell-based; settings: chlorocebus sabaeus, vero; in short: as §2
[44] = system: Influenza B virus; test: Antiviral activity against Influenza B virus infected in MDCK cells assessed as protection from virus-induced cytopathogenicity after 6 to 7 days by MTT assay; format: functional, organism-based
[45] = Cytotoxicity against HIV2 ROD infected human MT4 cells by MTT assay; format: cell-based; settings: MT4 cells infected with HIV-2 ROD; in short: as §15
[46] = system: HEL; test: as §9; format: cell-based; settings: human, hel; in short: as §2
[47] = system: HeLa; test: as §10; format: cell-based; settings: hela; in short: as §2
[48] = system: HeLa; test: as §11; format: cell-based; settings: hela; in short: as §2
[49] = system: MDCK; test: Cytotoxicity against Influenza A virus subtype H1N1 infected MDCK cells by trypan blue exclusion method; format: cell-based, Canis lupus familiaris; settings: dog
[50] = system: Vero; test: as §12; format: cell-based; settings: chlorocebus sabaeus, vero; in short: as §2
[51] = system: Vero; test: as §13; format: cell-based; settings: chlorocebus sabaeus, vero; in short: as §2
[52] = system: Human immunodeficiency virus 1; test: Antiviral activity against HIV1 3B-infected in human MT4 cells assessed as protection from virus-induced cytopathogenicity after 5 days by MTT assay; format: functional, organism-based; settings: Human immunodeficiency virus 1, 3B, MT4, 120 h; in short: as §14

SMILES: NC(=O)c1ncn([C@@H]2O[C@H](CO)[C@@H](O)[C@H]2O)n1 [RIBAVIRIN]
- CC50 [1]: > 250 µM
- EC50 [2]: 10 µM
- CC50 [3]: > 250 µM
- CC50 [4]: > 250 µM
- CC50 [5]: > 250 µM
- CC50 [6]: > 250 µM
- EC50 [7]: 30 µM
- CC50 [8]: > 250 µM
- EC50 [9]: 125 µM
- EC50 [10]: > 250 µM
- CC50 [11]: > 250 µM
- EC50 [12]: 111 µM
- EC50 [13]: 7 µM
- EC50 [14]: > 250 µM
- EC50 [15]: 50 µM
- CC50 [16]: > 250 µM
- CC50 [17]: > 250 µM
- CC50 [18]: > 250 µM
- EC50 [19]: 95 µM
- CC50 [20]: > 250 µM
- EC50 [21]: 30 µM
- CC50 [22]: > 250 µM

SMILES: COc1cc(/C=C/C(=O)CC(=O)/C=C/c2ccc(OCCOC(=O)CCC(NC(=O)c3ccc(NCc4cnc5nc(N)[nH]c(=O)c5n4)cc3)C(=O)O)c(OC)c2)ccc1O (configuration not stated)
- CC50 [23]: > 0.119 µM
- IC50 [24]: 0.069 µM
- EC50 [2]: > 0.119 µM
- EC50 [25]: > 0.119 µM
- CC50 [26]: > 0.063 µM
- CC50 [27]: > 0.119 µM
- CC50 [28]: > 0.119 µM
- CC50 [29]: > 0.119 µM
- CC50 [30]: > 0.119 µM
- CC50 [31]: > 0.119 µM
- EC50 [7]: > 0.119 µM
- EC50 [32]: > 0.119 µM
- CC50 [33]: > 0.119 µM
- CC50 [34]: > 0.119 µM
- EC50 [9]: > 0.119 µM
- Ratio CC50/IC50 [35]: <1
- EC50 [36]: > 0.119 µM
- EC50 [37]: > 0.119 µM
- CC50 [38]: > 0.119 µM
- EC50 [10]: > 0.119 µM
- CC50 [39]: > 0.119 µM
- CC50 [40]: > 0.119 µM
- EC50 [41]: 0.078 µM
- EC50 [42]: 0.105 µM
- CC50 [43]: > 0.119 µM
- EC50 [12]: > 0.119 µM
- EC50 [13]: > 0.119 µM
- EC50 [44]: > 0.119 µM
- CC50 [45]: > 0.069 µM
- EC50 [14]: > 0.119 µM
- EC50 [15]: > 0.119 µM
- CC50 [46]: > 0.119 µM
- CC50 [47]: > 0.119 µM
- CC50 [48]: > 0.119 µM
- CC50 [49]: > 0.119 µM
- EC50 [19]: > 0.119 µM
- CC50 [50]: > 0.119 µM
- EC50 [21]: > 0.119 µM
- CC50 [51]: > 0.119 µM
- IC50 [52]: 0.063 µM
